From ChEMBL document CHEMBL1240328, “Selective compounds define Hsp90 as a major inhibitor of apoptosis in small-cell lung cancer” (Nat Chem Biol, 2007) come the findings set out here.

A word on the inhibition: it is the relative decrease from the control value, in per cent.

Activity calls are given as the source filed them.

Experiment [1] has as its target Heat shock protein HSP 90-beta (Homo sapiens) (UniProt P08238). Kind of experiment: Binding affinity to HSP90 in human NCI-H510 cells after 24 hrs by fluorescence polarization assay. It counts as cell-based. In general terms: Polarisation of emitted light reports the rotation of a fluorescent probe.
Experiment [2] has the same target. Kind of experiment: Inhibition of HSP90-mediated antiapoptotic activity in human NCI-H69 cells assessed as increase in apoptotic cell population at 0.2 to 1 uM after 72 hrs by FACS analysis relative to control. It counts as cell-based. Background: Flow cytometry measures light scatter and fluorescence of single cells or particles in a stream.
Experiment [3] shares this target. Briefly: Inhibition of HSP90-mediated antiapoptotic activity in human SKI-AC3 cells assessed as induction of cell growth arrest at 10 after 96 hrs by propidium iodide staining-based flow cytometry.
Experiment [4] has the same target. Briefly: Binding affinity to HSP90 in human NCI-H209 cells after 24 hrs by fluorescence polarization assay. It counts as cell-based.
Experiment [5] has the same target. Kind of experiment: Inhibition of HSP90-mediated proliferation of human SKBR3cells after 72 hrs by sulforhodamine B assay.
Experiment [6] has the same target. Briefly: Inhibition of HSP90-mediated proliferation of human NCI-H209 cells at 1 to 3 uM after 72 to 96 hrs by sulforhodamine B assay. The format is cell-based. On the technique in general: The SRB assay estimates cell density from bound dye.
For experiment [7] the target is unchanged. Briefly: Binding affinity to HSP90 in human NCI-H187 cells after 24 hrs by fluorescence polarization assay.
For experiment [8] the target is unchanged. Briefly: Inhibition of HSP90-mediated antiapoptotic activity in human NCI-H209 cells assessed as increase in apoptotic cell population at 0.2 to 1 uM after 96 hrs by FACS analysis relative to control. It counts as cell-based.
For experiment [9] the target is unchanged. Briefly: Inhibition of HSP90-mediated antiapoptotic activity in human H69AR cells assessed as induction of cell growth arrest at 10 after 96 hrs by propidium iodide staining-based flow cytometry.
The target is the same in experiment [10]. Kind of experiment: Inhibition of HSP90-mediated proliferation of human NCI-H510 cells at 1 to 3 uM after 72 to 96 hrs by sulforhodamine B assay. The format is cell-based.
Experiment [11] shares this target. Briefly: Inhibition of HSP90 in chemo-resistant human SKI-AC3 cells at 100 uM after 24 hrs by fluorescence polarization assay. The format is cell-based. The essentials:
(§1)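 Competitive fluorescence polarization in lysates of H69AR, SKI-AC3 and WBA cells, prepared in HFB buffer pH 7.3 and normalized to Hsp90. Tracer was 3 nM Cy3B-geldanamycin, with incubation for 24 h at 4 °C. EC50 was defined as 50% tracer displacement.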

Experiment [12] shares this target. Briefly: Inhibition of HSP90-mediated proliferation of human NCI-H146 cells at 1 to 3 uM after 72 to 96 hrs by sulforhodamine B assay. The format is cell-based.
The target is the same in experiment [13]. Kind of experiment: Binding affinity to HSP90 in human SKBR3 cells after 24 hrs by fluorescence polarization assay. Particulars: SK-BR-3.
For experiment [14] the target is unchanged. Kind of experiment: Inhibition of HSP90-mediated proliferation of human NCI-H526 cells at 1 to 3 uM after 72 to 96 hrs by sulforhodamine B assay. It counts as cell-based.
Experiment [15] shares this target. Briefly: Binding affinity to HSP90 in human NCI-H526 cells after 24 hrs by fluorescence polarization assay. The format is cell-based.
For experiment [16] the target is unchanged. Kind of experiment: Inhibition of HSP90-mediated proliferation of human NCI-N417 cells at 1 to 3 uM after 72 to 96 hrs by sulforhodamine B assay. The settings on record: NCI-H417. The format is cell-based.
Experiment [17] shares this target. Kind of experiment: Inhibition of HSP90 in chemo-resistant human WBA cells at 100 uM after 24 hrs by fluorescence polarization assay. It counts as cell-based. The essentials: as §1
The target is the same in experiment [18]. Kind of experiment: Binding affinity to HSP90 in human NCI-N417 cells after 24 hrs by fluorescence polarization assay. The format is cell-based. Particulars: NCI-H417.
Experiment [19] shares this target. Kind of experiment: Inhibition of HSP90 in chemo-resistant human H69AR cells at 100 uM after 24 hrs by fluorescence polarization assay. It counts as cell-based. Summed up:
as §1

Experiment [20] has the same target. Briefly: Inhibition of HSP90-mediated antiapoptotic activity in human NCI-H526 cells assessed as increase in apoptotic cell population at 0.2 to 1 uM after 72 hrs by FACS analysis relative to control. It counts as cell-based.
Experiment [21] shares this target. Briefly: Binding affinity to HSP90 in human NCI-H146 cells after 24 hrs by fluorescence polarization assay. The format is cell-based.
Experiment [22] has the same target. Briefly: Binding affinity to HSP90 in human NCI-H69 cells after 24 hrs by fluorescence polarization assay.
For experiment [23] the target is unchanged. Kind of experiment: Inhibition of HSP90-mediated antiapoptotic activity in human NCI-H146 cells assessed as increase in apoptotic cell population at 0.2 to 1 uM after 96 hrs by FACS analysis relative to control. It counts as cell-based.
For experiment [24] the target is unchanged. Briefly: Inhibition of HSP90-mediated antiapoptotic activity in human NCI-N417 cells assessed as increase in apoptotic cell population at 0.2 to 1 uM after 96 hrs by FACS analysis relative to control. It counts as cell-based.
For experiment [25] the target is unchanged. Kind of experiment: Inhibition of HSP90-mediated antiapoptotic activity in human WBA cells assessed as induction of cell growth arrest at 10 after 96 hrs by propidium iodide staining-based flow cytometry.
The target is the same in experiment [26]. Briefly: Inhibition of HSP90-mediated proliferation of human NCI-H187 cells at 1 to 3 uM after 72 to 96 hrs by sulforhodamine B assay. It counts as cell-based.
The target is the same in experiment [27]. Kind of experiment: Inhibition of HSP90-mediated antiapoptotic activity in human NCI-H510 cells assessed as increase in apoptotic cell population at 0.2 to 1 uM after 96 hrs by FACS analysis relative to control. The format is cell-based.
Experiment [28] has the same target. Kind of experiment: Inhibition of HSP90-mediated antiapoptotic activity in human NCI-H187 cells assessed as increase in apoptotic cell population at 0.2 to 1 uM after 72 hrs by FACS analysis relative to control. It counts as cell-based.
Experiment [29] has the same target. Briefly: Inhibition of HSP90-mediated proliferation of human NCI-H69 cells at 1 to 3 uM after 72 to 96 hrs by sulforhodamine B assay. The format is cell-based.
In experiment [30] the test system is SK-BR-3. Kind of experiment: Inhibition of HSP70-mediated antiapoptotic activity in human SKBR3 cells assessed as release of Apaf-1 from chaperon complex after 24 hrs by Western blot analysis. The format is cell-based. The essentials: (§2)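 SKBr3 cells were treated for 24 h. Lysates were probed by western blot for caspase-3 and PARP cleavage. Apaf-1 complexes were pulled down with Apaf-1 antibody (with control IgG) and immunoblotted.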

The subject of experiment [31] is SK-BR-3. Kind of experiment: Inhibition of HSP70-mediated antiapoptotic activity in human SKBR3 cells assessed as induction of caspase-3 cleavage after 24 hrs by Western blot analysis. The format is cell-based. The essentials: as §2
The target of experiment [32] is Heat shock protein HSP 90-beta (Homo sapiens) (UniProt P08238). Briefly: Inhibition of HSP90-mediated antiapoptotic activity in human SKBR3 cells assessed as induction of caspase-3 cleavage at 400 uM after 24 hrs by Western blot analysis. The format is cell-based. Particulars: SK-BR-3. Summed up:
(§3)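 SKBr3 cells at 60–70% confluence were exposed to drug or DMSO vehicle. Lysis was in 50 mM Tris pH 7.4, 150 mM NaCl, 1% NP-40, with protein measured by BCA. Lysates of 20–100 µg were run on SDS-PAGE, blotted to nitrocellulose, probed with primary antibodies and detected with a peroxidase-conjugated secondary (1:5,000). Loading was checked with β-actin or PI(3)K p85.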

For experiment [33], the system named is NCI-H526. Briefly: Inhibition of HSP70-mediated antiapoptotic activity in human NCI-H526 cells assessed as release of Apaf-1 from chaperon complex after 24 hrs by Western blot analysis. It counts as cell-based. Summed up:
(§4)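 NCI-H526 cells were treated for 24 h. PARP and caspase-3 cleavage were read by western blot of lysates in Tris/NaCl/NP-40 buffer. Apaf-1 complexes were immunoprecipitated with Apaf-1 antibody, using control IgG, then blotted.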

The target in experiment [34] is Heat shock protein HSP 90-beta (Homo sapiens) (UniProt P08238). Kind of experiment: Inhibition of HSP90-mediated antiapoptotic activity in human SKBR3 cells assessed as induction of cell growth arrest at 50 uM after 24 hrs by propidium iodide staining-based flow cytometry. Particulars: SK-BR-3.
For experiment [35], the system named is SK-BR-3. Briefly: Inhibition of HSP70-mediated antiapoptotic activity in human SKBR3 cells assessed as increase in caspase-3 activity after 24 hrs by Western blot analysis. The format is cell-based.
The subject of experiment [36] is NCI-H526. Briefly: Inhibition of HSP70-mediated antiapoptotic activity in human NCI-H526 cells assessed as induction of caspase-3 cleavage after 24 hrs by Western blot analysis. It counts as cell-based. Summed up:
as §4

Experiment [37] deals with Heat shock protein HSP 90-beta (Homo sapiens) (UniProt P08238). Kind of experiment: Inhibition of HSP90-mediated antiapoptotic activity in human SKBR3 cells assessed as induction of PARP cleavage at 50 uM after 24 hrs by Western blot analysis. It counts as cell-based. The settings on record: SK-BR-3. Summed up: as §3
Experiment [38] concerns NCI-H526. Kind of experiment: Inhibition of HSP70-mediated antiapoptotic activity in human NCI-H526 cells assessed as induction of PARP cleavage after 24 hrs by Western blot analysis. It counts as cell-based. The essentials: as §4
Experiment [39] concerns SK-BR-3. Briefly: Inhibition of HSP70-mediated antiapoptotic activity in human SKBR3 cells assessed as induction of PARP cleavage after 24 hrs by Western blot analysis. The format is cell-based. The essentials: as §2
The target of experiment [40] is Heat shock protein HSP 90-beta (Homo sapiens) (UniProt P08238). Briefly: Inhibition of HSP90-mediated antiapoptotic activity in human NCI-H526 cells assessed as reduction in BAD phosphorylation at 50 uM after 24 hrs by Western blot analysis. It counts as cell-based.
The target is the same in experiment [41]. Kind of experiment: Inhibition of HSP90-mediated antiapoptotic activity in human MCF7 cells assessed as induction of caspase-9 cleavage at 50 uM after 24 hrs by Western blot analysis. The format is cell-based.
For experiment [42] the target is unchanged. Briefly: Inhibition of HSP90-mediated antiapoptotic activity in human NCI-H526 cells assessed as induction of Akt degradation at 50 uM after 24 hrs by Western blot analysis. The format is cell-based.
In experiment [43] the test system is SK-BR-3. Briefly: Inhibition of HSP70-mediated antiapoptotic activity in human SKBR3 cells assessed as induction of cell growth arrest after 72 hrs by propidium iodide staining-based flow cytometry.
In experiment [44] the target is Heat shock protein HSP 90-beta (Homo sapiens) (UniProt P08238). Briefly: Inhibition of HSP90-mediated antiapoptotic activity in human MCF7 cells assessed as induction of PARP cleavage at 50 uM after 24 hrs by Western blot analysis. The format is cell-based.
Experiment [45] shares this target. Briefly: Inhibition of HSP90-mediated antiapoptotic activity in human MCF7 cells assessed as induction of cell growth arrest at 50 uM after 24 hrs by propidium iodide staining-based flow cytometry.
Experiment [46] has the same target. Kind of experiment: Inhibition of HSP90-mediated antiapoptotic activity in human MCF7 cells assessed as induction of caspase-3 cleavage at 50 uM after 24 hrs by Western blot analysis. The format is cell-based.

Chain of Heat shock protein HSP 90-beta (Homo sapiens) (P08238 whole entry): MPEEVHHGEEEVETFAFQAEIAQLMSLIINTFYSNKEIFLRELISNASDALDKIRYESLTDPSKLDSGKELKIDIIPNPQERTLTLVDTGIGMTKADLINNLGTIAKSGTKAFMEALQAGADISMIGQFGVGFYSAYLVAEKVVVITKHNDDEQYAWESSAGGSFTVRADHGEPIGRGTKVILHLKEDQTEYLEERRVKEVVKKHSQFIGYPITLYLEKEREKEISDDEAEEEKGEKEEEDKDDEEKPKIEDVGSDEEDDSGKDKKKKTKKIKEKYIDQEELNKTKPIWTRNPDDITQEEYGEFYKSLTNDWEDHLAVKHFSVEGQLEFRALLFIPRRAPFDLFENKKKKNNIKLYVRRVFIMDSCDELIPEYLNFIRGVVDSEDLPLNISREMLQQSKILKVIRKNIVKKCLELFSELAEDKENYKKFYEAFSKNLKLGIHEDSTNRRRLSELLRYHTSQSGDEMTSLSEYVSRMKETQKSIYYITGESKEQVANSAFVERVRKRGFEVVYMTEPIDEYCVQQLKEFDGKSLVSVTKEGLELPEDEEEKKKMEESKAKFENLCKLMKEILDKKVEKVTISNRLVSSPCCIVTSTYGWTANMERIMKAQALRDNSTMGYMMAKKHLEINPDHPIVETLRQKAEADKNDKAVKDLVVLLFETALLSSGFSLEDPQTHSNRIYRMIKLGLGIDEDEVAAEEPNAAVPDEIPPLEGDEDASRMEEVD

Consider `C#CCCCn1c(Sc2cc3c(cc2Br)OCO3)nc2c(N)ncnc21`, for which the outcome in experiment [1], in experiment [3], in experiment [4], in experiment [7], in [9] and in [13] was Active. In addition, the result in [15], in experiment [18], in experiment [21], in experiment [22] and in [25] was Active. Moreover, the fold change (FC) in experiment [2], in experiment [8], in [20], in experiment [23], in experiment [24] and in experiment [27] was 2 each time. For the same compound, the fold change (FC) in experiment [28] amounted to 2. The inhibition entry in experiment [5], in [11], in experiment [17] and in [19] was “Active” each time. Also, the inhibition in experiment [6], in experiment [10], in [12], in experiment [14], in experiment [16] and in experiment [26] was 50% each time. The compound also gave an inhibition in experiment [29] of 50%.

On to `CCCCCCN(C(=O)CCCCCN1C(=O)NC(c2ccc(-c3ccccc3)cc2)C(C(=O)OCc2ccccc2)=C1C)C(C(=O)NCCCC)c1ccc(OCC(=O)OC)c(C(=O)OC)c1` (stereo unspecified), for which the inhibition result with SK-BR-3 [30], in the experiment on NCI-H526 [33], in the experiment with NCI-H526 [36] and with NCI-H526 [38] was “inactive” in each case. The inhibition entry (in the experiment on SK-BR-3 [31]; in the experiment on SK-BR-3 [35]; in the experiment on SK-BR-3 [39]; in experiment [40]; in the experiment with SK-BR-3 [43]) was “Active” each time. In addition, the result in experiment [32], in experiment [34], in experiment [37], in experiment [41], in experiment [42] and in experiment [44] was Active. In addition, the result in [45] and in [46] was Active.
